Experimental data as given in ChEMBL document CHEMBL2424583, “Structure-activity relationship and in vitro and in vivo evaluation of the potent cytotoxic anti-microtubule agent N-(4-methoxyphenyl)-N,2,6-trimethyl-6,7-dihydro-5H-cyclopenta[d]pyrimidin-4-aminium chloride and its analogues as antitumor agents” (J Med Chem, 2013).
The source made the active and inactive calls. The calls are words filed in the database; no cut-off is given here.

How the values were obtained:
[1] = tested on: MDA-MB-231; assay: Antitumor activity against human MDA-MB-231 cells xenografted in athymic nude mouse assessed as tumor growth inhibition at 50 mg/kg, ip qd administered on day 14 for 5 days followed by compound readministration on day 27 measured on day 31 relative to control; type: functional; conditions: route intraperitoneal
Method in brief: (§1)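 Female athymic nude mice were implanted sc with an MDA-MB-231T tumour fragment, and tumours were staged to about 125 mg. Drug was given ip in 10% DMSO in saline/Tween 80, with courses starting day 14 and repeated from day 27. There were 8 animals per treated group and 16 controls. Read-outs were body weight, deaths, median tumour mass as T/C, days to a predetermined size as T-C/C, and net log cell kill.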

[2] = tested on: Mus musculus; assay: Toxicity in athymic nude mouse xenografted in human MDA-MB-231 cells assessed as mortality at 50 mg/kg, ip bid administered every other day started on day 14 followed by compound readministration every other day started on day 27; type: organism-based; parameters: dose 50 mg/kg, route intraperitoneal; conditions: in vivo; method in brief: as §1
[3] = tested on: MDA-MB-231; assay: Antitumor activity against human MDA-MB-231 cells xenografted in athymic nude mouse assessed as net tumor log cell kill at 50 mg/kg, ip bid administered every other day started on day 14 followed by compound readministration every other day started on day 27; type: functional; conditions: route intraperitoneal; method in brief: as §1
[4] = tested on: MDA-MB-231; assay: Antitumor activity against human MDA-MB-231 cells xenografted in athymic nude mouse assessed as tumor free state at 50 mg/kg, ip bid administered every other day started on day 14 followed by compound readministration every other day started on day 27 measured on day 41; type: functional, organism-based; parameters: dose 50 mg/kg
Method in brief: (§2)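 Female athymic nude mice carried sc MDA-MB-231T tumor fragments staged to about 125 mg. Compound was given ip as a solution in 10% DMSO in saline/Tween 80, with courses beginning day 14 and repeated from day 27. Groups had 8 animals, with 16 vehicle controls. Animals were scored as tumor-free on day 41.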

[5] = tested on: MDA-MB-231; assay: Antitumor activity against human MDA-MB-231 cells xenografted in athymic nude mouse assessed as tumor free state at 75 mg/kg, ip qd administered every other day started on day 14 for 5 days followed by compound readministration on day 27 measured on day 41; type: functional, organism-based; parameters: dose 75 mg/kg; method in brief: as §2
[6] = tested on: MDA-MB-231; assay: Antitumor activity against human MDA-MB-231 cells xenografted in athymic nude mouse assessed as tumor growth inhibition at 75 mg/kg, ip qd administered every other day started on day 14 for 5 days followed by compound readministration on day 27 measured on day 31 relative to control; type: functional; conditions: route intraperitoneal; method in brief: as §1
[7] = tested on: MDA-MB-231; assay: Antitumor activity against human MDA-MB-231 cells xenografted in athymic nude mouse assessed as delay in tumor growth at 50 mg/kg, ip bid administered every other day started on day 14 followed by compound readministration every other day started on day 27 measured on day 31 relative to control; type: functional; conditions: route intraperitoneal
Method in brief: (§3)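 MDA-MB-231T tumor fragments implanted sc in female athymic nude mice and staged to about 125 mg. Dosing was ip in 10% DMSO in saline/Tween 80, with courses starting day 14 and again day 27. Groups had 8 treated animals and 16 controls. Growth delay (T-C/C) is the median days for treated vs control tumors to reach a predetermined size, normalized to control, as %.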

[8] = tested on: MDA-MB-231; assay: Antitumor activity against human MDA-MB-231 cells xenografted in athymic nude mouse assessed as delay in tumor growth at 75 mg/kg, ip qd administered every other day started on day 14 for 5 days followed by compound readministration on day 27 measured on day 31 relative to control; type: functional; conditions: route intraperitoneal; method in brief: as §3
[9] = tested on: Mus musculus; assay: Toxicity in athymic nude mouse xenografted in human MDA-MB-231 cells assessed as mortality at 50 mg/kg, ip qd administered on day 14 for 5 days followed by compound readministration on day 27; type: organism-based; parameters: dose 50 mg/kg, route intraperitoneal; conditions: in vivo, 120 h; method in brief: as §1
[10] = tested on: MDA-MB-231; assay: Antitumor activity against human MDA-MB-231 cells xenografted in athymic nude mouse assessed as tumor growth inhibition at 50 mg/kg, ip bid administered every other day started on day 14 followed by compound readministration every other day started on day 27 measured on day 31 relative to control; type: functional; conditions: route intraperitoneal; method in brief: as §1
[11] = tested on: MDA-MB-231; assay: Antitumor activity against human MDA-MB-231 cells xenografted in athymic nude mouse assessed as delay in tumor growth at 75 mg/kg, ip qd administered on day 14 for 5 days followed by compound readministration on day 27 measured on day 31 relative to control; type: functional; conditions: route intraperitoneal; method in brief: as §1
[12] = tested on: CAKI-1; assay: Cytotoxicity against human CAKI-1 cells assessed as growth inhibition after 48 hrs by SRB assay; type: functional; conditions: CAKI-1, 48 h
[13] = tested on: MDA-MB-231; assay: Antitumor activity against human MDA-MB-231 cells xenografted in athymic nude mouse assessed as net tumor log cell kill at 75 mg/kg, ip qd administered on day 14 for 5 days followed by compound readministration on day 27; type: functional; conditions: route intraperitoneal; method in brief: as §1
[14] = tested on: Mus musculus; assay: Toxicity in athymic nude mouse xenografted in human MDA-MB-231 cells assessed as body weight loss at 50 mg/kg, ip qd administered on day 14 for 5 days followed by compound readministration on day 27 (reference value: 6.7%); type: organism-based; parameters: dose 50 mg/kg, route intraperitoneal; conditions: in vivo, 120 h
[15] = tested on: MDA-MB-435; assay: Cytotoxicity against human MDA-MB-435 cells assessed as growth inhibition after 48 hrs by SRB assay; type: functional, cell-based; conditions: MDA-MB-435, 48 h
[16] = Relative resistance, ratio of IC50 for beta3 tubulin overexpressed in human HeLa cells to IC50 for human HeLa cells
Method in brief: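 SRB antiproliferative assay on isogenic pairs: parental SK-OV-3 vs Pgp-overexpressing SK-OV-3 MDR-M6-6, and parental HeLa vs βIII-tubulin-transfected HeLa. IC50 is the mean ± SD of at least three independent experiments. Relative resistance (Rr) is the IC50 of the transduced line divided by the IC50 of the parental line.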

| Structure (SMILES) | T/C [1] | Activity [2] | LCK [3] | Activity [4] | Activity [5] | T/C [6] | Activity [7] | Activity [8] | Activity [9] | T/C [10] | Activity [11] | GI50 [12] | LCK [13] | %max [14] | IC50 [15] | Ratio IC50 [16] |
| --- | --- | --- | --- | --- | --- | --- | --- | --- | --- | --- | --- | --- | --- | --- | --- | --- |
| COc1ccc(N(C)c2nc(C)nc3c2CCC3)cc1.Cl | 20% | Non-toxic | -1.3 | Active | Active | 19% | 32% | 44% | Non-toxic | 25% | 40% | < 10 nM | -1.1 | 7.7% | 7 nM | – |
| COc1ccc(N(C)c2nc(C)nc3c2CC(C)C3)cc1.Cl (racemic) | – | – | – | – | – | – | – | – | – | – | – | – | – | – | – | 0.6 |
